The target in the assay is T1, Sodium- and chloride-dependent betaine transporter (Mus musculus, UniProt P31651).
T1 sequence (P31651 whole entry): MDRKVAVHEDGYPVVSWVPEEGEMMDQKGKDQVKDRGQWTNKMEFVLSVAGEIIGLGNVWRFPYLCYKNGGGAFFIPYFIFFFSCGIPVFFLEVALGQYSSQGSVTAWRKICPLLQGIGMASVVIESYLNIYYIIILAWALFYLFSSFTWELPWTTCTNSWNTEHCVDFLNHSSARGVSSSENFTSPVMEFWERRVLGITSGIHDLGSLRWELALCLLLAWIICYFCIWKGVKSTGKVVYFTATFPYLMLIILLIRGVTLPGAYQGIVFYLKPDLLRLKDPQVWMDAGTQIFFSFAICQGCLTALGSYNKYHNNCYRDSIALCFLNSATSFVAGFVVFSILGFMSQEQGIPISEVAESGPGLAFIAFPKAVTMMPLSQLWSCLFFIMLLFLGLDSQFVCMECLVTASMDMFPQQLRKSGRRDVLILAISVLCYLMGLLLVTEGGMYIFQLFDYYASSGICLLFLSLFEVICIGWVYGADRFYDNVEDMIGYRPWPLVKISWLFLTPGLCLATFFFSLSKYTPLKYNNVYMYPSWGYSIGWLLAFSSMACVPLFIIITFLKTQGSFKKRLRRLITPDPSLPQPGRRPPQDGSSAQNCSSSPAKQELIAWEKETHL
The assay can be described thus: Inhibition of mouse BGT1 expressed in HEK293 cells assessed as reduction in [3H]GABA uptake after 3 mins by scintillation counting method. In outline: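 HEK293 lines stably expressing a single mouse GAT subtype, kept under blasticidin-S (5 µg/mL) selection. Cells were assayed about 24 h after plating with 30 nM [3H]GABA plus varying compound concentrations for 3 min at 37 °C in HBSS buffered with 20 mM HEPES (1 mM CaCl2, 1 mM MgCl2, pH 7.4). Cells were washed ice-cold and radioactivity counted. IC50 came from sigmoidal variable-slope fits.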

Turning to `O=C(NC1CCN(Cc2cccc(OC(F)(F)F)c2)CC1)c1ccc(Cl)cc1Cl`, the IC50 came out at 126 µM.

These data come from BindingDB's records for doi:10.1021/acs.jmedchem.7b00924 (University of Copenhagen, 2017).
